Data published in paper PMC5035790 (Annals of Oncology, 2016).
Marks after values point to notes of the source that are not given here.

Tests used:
[1] = Plasma pharmacokinetics of copanlisib; type: in vivo, human
non-Hodgkin's lymphoma = assay: Tumor response by International Working Group response criteria for lymphoma; type: in vivo, human; conditions: follicular lymphoma (FL), six patients
How it was run: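 NHL expansion cohort (follicular lymphoma and DLBCL) received 0.8 mg/kg as a 1-h IV infusion on days 1, 8 and 15 of each 28-day cycle, continued until progression or unfavourable risk:benefit. Response was judged by investigator assessment using International Working Group lymphoma criteria.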

[2] = Blood pressure monitoring after infusion; type: in vivo, human
p110γ = conditions: read-out: IC50 p110γ; cited from earlier work
p110α = conditions: read-out: IC50 p110α; cited from earlier work
plasma glucose = assay: Plasma glucose and insulin pharmacodynamics; type: in vivo, human; conditions: 33 of 51; blood glucose >200 mg/dl
[3] = cycle 1 day 1, NHL expansion, 0.8 mg/kg, n=9, value (range)
[4] = cycle 1 day 1, diabetic expansion, 0.4 mg/kg, n=6, value (range)
[5] = cycle 1 day 1, solid tumors expansion, 0.8 mg/kg, n=25, value (range)
[6] = human, plasma, intravenous, 0.8 mg/kg

COc1c(OCCCN2CCOCC2)ccc2c1N=C(NC(=O)c1cnc(N)nc1)N1CCN=C21 [copanlisib, Copanlisib]
coefficients of variation of Cmax and AUC(0–25) ([1]; 0.1 to 1.2 mg/kg): 30–50%
inter-patient variability of AUC ([1]; MTD 0.8 mg/kg): 47%
terminal half-life ([1]; MTD 0.8 mg/kg, coefficient of variation 43%): ~38 h
Cmax levels of unbound copanlisib ([1]; at the MTD): ~150 nM
dose dependence of Cmax and AUC(0–25) ([1]; between 0.1 and 1.2 mg/kg): dose-proportionally
tlast ([1]; cycle 1 day 1, MTD 0.8 mg/kg combined, n=7, value (range)): 142.5 (25.0–194.2)^e h
Tmax ([1]; cycle 1 day 1, MTD 0.8 mg/kg combined, n=34, value (range)): 1.0 (0.5–3.0)^d h
Tmax [1, 3]: 1.0 (0.5–1.0) h
tlast [1, 3]: 167.0 (47.3–191.9) h
tlast ([1]; cycle 1 day 1, cohort 1, 0.1 mg/kg, n=1, individual data): 48.6 h
tlast ([1]; cycle 1 day 1, cohort 2, 0.2 mg/kg, n=3, value (range)): 48.4 (25.0–49.0) h
tlast ([1]; cycle 1 day 1, cohort 3, 0.4 mg/kg, n=2, range): 167.8 to 170.2 h
tlast ([1]; cycle 1 day 1, cohort 4, 0.8 mg/kg, n=7, value (range)): 142.5 (25.0–192.0) h
tlast ([1]; cycle 1 day 1, cohort 5, 1.2 mg/kg, n=2, range): 29.3–167.2^b,c h
Tmax [1, 4]: 1.0 (1.0–1.2) h
tlast [1, 4]: 49.0 (48.9–167.4) h
Tmax [1, 5]: 1.0 (0.5–3.0) h
tlast [1, 5]: 118.5 (46.4–194.2) h
Tmax ([1]; cycle 1 day 15, MTD 0.8 mg/kg combined, n=36, value (range)): 1.0 (0.5–1.3)^m h
Tmax ([1]; cycle 1 day 15, solid tumors expansion, 0.8 mg/kg, n=22, value (range)): 1.0 (0.5–1.3)^l h
accumulation after once-weekly administration ([1]; days 1 and 15): no accumulation
concentration at 1 week ([1]; human, blood, intravenous, 0.8 mg/kg): 1.6 nM
AUC(0-t) ([1]; human, plasma, intravenous, 0.1 mg/kg, AUC(0–25), cycle 1 day 1, cohort 1, 0.1 mg/kg, n=1, individual data): 170 ng·h/mL
AUC(0-t) ([1]; human, plasma, intravenous, 0.1 mg/kg, AUC(0–25), cycle 1 day 15, cohort 1, 0.1 mg/kg, n=1, individual data): 175 ng·h/mL
AUC(0-t) ([1]; human, plasma, intravenous, 0.1 mg/kg, AUC(0–tlast), cycle 1 day 1, cohort 1, 0.1 mg/kg, n=1, individual data): 254 ng·h/mL
Cmax ([1]; human, plasma, intravenous, 0.1 mg/kg, cycle 1 day 1, cohort 1, 0.1 mg/kg, n=1, individual data): 32.9 ng/mL
Cmax ([1]; human, plasma, intravenous, 0.1 mg/kg, cycle 1 day 15, cohort 1, 0.1 mg/kg, n=1, individual data): 37.6 ng/mL
Tmax ([1]; human, plasma, intravenous, 0.1 mg/kg, tmax, cycle 1 day 1, cohort 1, 0.1 mg/kg, n=1, individual data): 0.5 h
Tmax ([1]; human, plasma, intravenous, 0.2 mg/kg): 1 h
AUC(0-t) ([1]; human, plasma, intravenous, 0.2 mg/kg, AUC(0–25), cycle 1 day 1, cohort 2, 0.2 mg/kg, n=3, geometric mean (%CV)): 384 ng·h/mL
AUC(0-t) ([1]; human, plasma, intravenous, 0.2 mg/kg, AUC(0–25), cycle 1 day 15, cohort 2, 0.2 mg/kg, n=3, geometric mean (%CV)): 453 ng·h/mL
AUC(0-t) ([1]; human, plasma, intravenous, 0.2 mg/kg, AUC(0–tlast), cycle 1 day 1, cohort 2, 0.2 mg/kg, n=3, geometric mean (%CV)): 472 ng·h/mL
Cmax ([1]; human, plasma, intravenous, 0.2 mg/kg, cycle 1 day 1, cohort 2, 0.2 mg/kg, n=3, geometric mean (%CV)): 79.8 ng/mL
Cmax ([1]; human, plasma, intravenous, 0.2 mg/kg, cycle 1 day 15, cohort 2, 0.2 mg/kg, n=3, geometric mean (%CV)): 89.4 ng/mL
Tmax ([1]; human, plasma, intravenous, 0.2 mg/kg, tmax, cycle 1 day 1, cohort 2, 0.2 mg/kg, n=3, value (range)): 1.1 h
Tmax ([1]; human, plasma, intravenous, 0.4 mg/kg): 1 h
AUC(0-t) ([1]; human, plasma, intravenous, 0.4 mg/kg, AUC(0–25), cycle 1 day 1, cohort 3, 0.4 mg/kg, n=2, range): 348 to 556 ng·h/mL
AUC(0-t) ([1]; human, plasma, intravenous, 0.4 mg/kg, AUC(0–25), cycle 1 day 1, diabetic expansion, 0.4 mg/kg, n=6, geometric mean (%CV)): 607 ng·h/mL
AUC(0-t) ([1]; human, plasma, intravenous, 0.4 mg/kg, AUC(0–25), cycle 1 day 15, cohort 3, 0.4 mg/kg, n=2, range): 324 to 803 ng·h/mL
AUC(0-t) ([1]; human, plasma, intravenous, 0.4 mg/kg, AUC(0–25), cycle 1 day 15, diabetic expansion, 0.4 mg/kg, n=6, geometric mean (%CV)): 687 ng·h/mL
AUC(0-t) ([1]; human, plasma, intravenous, 0.4 mg/kg, AUC(0–tlast), cycle 1 day 1, cohort 3, 0.4 mg/kg, n=2, range): 722 to 1450 ng·h/mL
AUC(0-t) ([1]; human, plasma, intravenous, 0.4 mg/kg, AUC(0–tlast), cycle 1 day 1, diabetic expansion, 0.4 mg/kg, n=6, geometric mean (%CV)): 1070 ng·h/mL
Cmax ([1]; human, plasma, intravenous, 0.4 mg/kg, cycle 1 day 1, cohort 3, 0.4 mg/kg, n=2, range): 143 to 144 ng/mL
Cmax ([1]; human, plasma, intravenous, 0.4 mg/kg, cycle 1 day 1, diabetic expansion, 0.4 mg/kg, n=6, geometric mean (%CV)): 138 ng/mL
Cmax ([1]; human, plasma, intravenous, 0.4 mg/kg, cycle 1 day 15, cohort 3, 0.4 mg/kg, n=2, range): 70.1 to 193 ng/mL
Cmax ([1]; human, plasma, intravenous, 0.4 mg/kg, cycle 1 day 15, diabetic expansion, 0.4 mg/kg, n=6, geometric mean (%CV)): 151 ng/mL
half-life ([1]; human, plasma, intravenous, 0.4 mg/kg, t1/2, cycle 1 day 1, cohort 3, 0.4 mg/kg, n=1): 60.6 h
half-life ([1]; human, plasma, intravenous, 0.4 mg/kg, t1/2, cycle 1 day 1, diabetic expansion, 0.4 mg/kg, n=2, value (%)): 34.4 h
Tmax ([1]; human, plasma, intravenous, 0.4 mg/kg, tmax, cycle 1 day 1, cohort 3, 0.4 mg/kg, n=2, range): 0.5 to 1.1 h
Tmax ([1]; human, plasma, intravenous, 0.4 mg/kg, tmax, cycle 1 day 15, cohort 3, 0.4 mg/kg, n=2, range): 0.5 to 1.1 h
Tmax [1, 6]: 1 h
concentration at 8 day of cycle 1 [1, 6]: 4.92 ng/mL
AUC(0-t) ([1]; human, plasma, intravenous, 0.8 mg/kg, AUC(0–25), cycle 1 day 1, MTD 0.8 mg/kg combined, n=41, geometric mean (%CV)): 1590 ng·h/mL
AUC(0-t) ([1]; human, plasma, intravenous, 0.8 mg/kg, AUC(0–25), cycle 1 day 1, NHL expansion, 0.8 mg/kg, n=9, geometric mean (%CV)): 1350 ng·h/mL
AUC(0-t) ([1]; human, plasma, intravenous, 0.8 mg/kg, AUC(0–25), cycle 1 day 1, cohort 4, 0.8 mg/kg, n=7, geometric mean (%CV)): 1600 ng·h/mL
AUC(0-t) ([1]; human, plasma, intravenous, 0.8 mg/kg, AUC(0–25), cycle 1 day 15, MTD 0.8 mg/kg combined, n=35, geometric mean (%CV)): 1570 ng·h/mL
AUC(0-t) ([1]; human, plasma, intravenous, 0.8 mg/kg, AUC(0–25), cycle 1 day 15, NHL expansion, 0.8 mg/kg, n=8, geometric mean (%CV)): 1760 ng·h/mL
AUC(0-t) ([1]; human, plasma, intravenous, 0.8 mg/kg, AUC(0–25), cycle 1 day 15, cohort 4, 0.8 mg/kg, n=6, geometric mean (%CV)): 1480 ng·h/mL
AUC(0-t) ([1]; human, plasma, intravenous, 0.8 mg/kg, AUC(0–tlast), cycle 1 day 1, MTD 0.8 mg/kg combined, n=41, geometric mean (%CV)): 2880 ng·h/mL
AUC(0-t) ([1]; human, plasma, intravenous, 0.8 mg/kg, AUC(0–tlast), cycle 1 day 1, NHL expansion, 0.8 mg/kg, n=9, geometric mean (%CV)): 2710 ng·h/mL
AUC(0-t) ([1]; human, plasma, intravenous, 0.8 mg/kg, AUC(0–tlast), cycle 1 day 1, cohort 4, 0.8 mg/kg, n=7, geometric mean (%CV)): 2940 ng·h/mL
Cmax ([1]; human, plasma, intravenous, 0.8 mg/kg, cycle 1 day 1, MTD 0.8 mg/kg combined, n=41, geometric mean (%CV)): 454 ng/mL
Cmax ([1]; human, plasma, intravenous, 0.8 mg/kg, cycle 1 day 1, cohort 4, 0.8 mg/kg, n=7, geometric mean (%CV)): 293 ng/mL
Cmax ([1]; human, plasma, intravenous, 0.8 mg/kg, cycle 1 day 15, MTD 0.8 mg/kg combined, n=36, geometric mean (%CV)): 463 ng/mL
Cmax ([1]; human, plasma, intravenous, 0.8 mg/kg, cycle 1 day 15, NHL expansion, 0.8 mg/kg, n=8, geometric mean (%CV)): 507 ng/mL
Cmax ([1]; human, plasma, intravenous, 0.8 mg/kg, cycle 1 day 15, cohort 4, 0.8 mg/kg, n=6, geometric mean (%CV)): 370 ng/mL
half-life ([1]; human, plasma, intravenous, 0.8 mg/kg, t1/2, cycle 1 day 1, MTD 0.8 mg/kg combined, n=28, value (%)): 38.2 h
half-life ([1]; human, plasma, intravenous, 0.8 mg/kg, t1/2, cycle 1 day 1, NHL expansion, 0.8 mg/kg, n=8, value (%)): 38.9 h
half-life ([1]; human, plasma, intravenous, 0.8 mg/kg, t1/2, cycle 1 day 1, cohort 4, 0.8 mg/kg, n=4, value (%)): 42.3 h
half-life ([1]; human, plasma, intravenous, 0.8 mg/kg, t1/2, cycle 1 day 1, solid tumors expansion, 0.8 mg/kg, n=16, value (%)): 36.9 h
half-life ([1]; human, plasma, intravenous, 0.8 mg/kg, terminal half-life, MTD 0.8 mg/kg, coefficient of variation 43%): 38.2 h
Tmax ([1]; human, plasma, intravenous, 0.8 mg/kg, tmax, cycle 1 day 1, cohort 4, 0.8 mg/kg, n=7, value (range)): 1.1 h
Tmax ([1]; human, plasma, intravenous, 0.8 mg/kg, tmax, cycle 1 day 15, NHL expansion, 0.8 mg/kg, n=8, value (range)): 0.8 h
AUC(0-t) ([1]; human, plasma, intravenous, 1.2 mg/kg, AUC(0–25), cycle 1 day 1, cohort 5, 1.2 mg/kg, n=2, range): 2510 to 3820 ng·h/mL
AUC(0-t) ([1]; human, plasma, intravenous, 1.2 mg/kg, AUC(0–tlast), cycle 1 day 1, cohort 5, 1.2 mg/kg, n=2, range): 4090 to 5230 ng·h/mL
Cmax ([1]; human, plasma, intravenous, 1.2 mg/kg, cycle 1 day 1, cohort 5, 1.2 mg/kg, n=2, range): 616 to 739 ng/mL
half-life ([1]; human, plasma, intravenous, 1.2 mg/kg, t1/2, cycle 1 day 1, cohort 5, 1.2 mg/kg, n=1): 33 h
Tmax ([1]; human, plasma, intravenous, 1.2 mg/kg, tmax, cycle 1 day 1, cohort 5, 1.2 mg/kg, n=2, range): 0.6 to 1.3 h
response rate (non-Hodgkin's lymphoma): 100%
time of peak of post-infusion increase in blood pressure ([2]; in vivo): 1 to 2 h
time to resolution of post-infusion increase in blood pressure ([2]; post-infusion): ≤ 24 h
IC50 (p110γ): 6.4 nM
IC50 (p110α): 0.5 nM
non-diabetic patients receiving at least 1 dose of short-acting insulin (plasma glucose): 65%
